High-throughput results as filed in PubChem.
APP 5'UTR act = APP 5'UTR luciferase reporter activation. hit rate 1% among 190,000. SH-SY5Y APP 5'UTR luciferase reporter, luminescence; zero percent = DMSO vehicle wells. activation, % at 2 µM. AID 1276;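 active = activation above a set limit, based on mean plus 3 SD of controls, cut at about 140% in these data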
STAT1 blocker = inhibitors of IFN-gamma induced STAT1 signaling; NIH 3T3 STAT1-luciferase reporter, luminescence; inhibition, % at 5.5 µM; hit rate 0.35% among 200,000; AID 920;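 active = inhibition above a set limit, the mean inhibition across all tested compounds plus 3 SD, cut at about 34% in these data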;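 note: 0% = IFN-gamma with DMSO and 100% = IFN-gamma with 300 µM nifuroxazide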
NF-kB expr up = raises NF-kB expression in human neuronal cells. NF-kB reporter expression; hits give high values. fold change at 12.5 µM. hit rate 1.6% among 190,000. AID 1239; in the data active = fold change above about 3.3
STAT3 act-1 = STAT3 signaling activation; U3A cells, IL-6 STAT3-luciferase reporter, luminescence; 100% = signal with IL-6 EC80 alone; activation (% of control), % at 5.6 µM; hit rate 0.91% among 190,000; AID 871;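 active = activation above the screen-wide mean of compound activation plus 3 SD, cut at about 130% in these data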;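 note: 0% = background luminescence of wells with medium and substrate only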
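System – human U3A cells carrying STAT3-luciferase construct · Probe or stimulus – Interleukin-6, 33 ng/mL · Schedule – compound 1 h, then IL-6 6 h at 37 °C · Signal – luminescence from STAT3-driven luciferase reporter · Evaluation – percent of IL-6-only median luminescence · Benchmarks – IL-6-only high control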
STAT3 blocker = STAT3 signaling inhibition. U3A cells, IL-6 STAT3-luciferase reporter, luminescence; host cell line lacks STAT1. hit rate 0.89% among 190,000. inhibition, % at 5.5 µM. AID 862;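 active = inhibition above the mean inhibition across all screened compounds plus 3 SD, cut at about 44% in these data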;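 note: 0% = DMSO only wells and 100% = 100 µM nifuroxazide control wells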
STAT1 act-1 = increases IFN-gamma driven STAT1 reporter signal. NIH 3T3 STAT1-luciferase reporter, luminescence; 100% = IFN-gamma alone, no compound. activation (% of control), % at 5.5 µM. hit rate 2.6% among 200,000;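 active = activation above the screen-wide mean activation plus 3 SD, cut at about 130% in these data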;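 note: raw ratio to IFN-gamma control signal so 100% means no change and 0% no light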
STAT3 act-2 = STAT3 activation, confirmation assay; U3A STAT3-luciferase reporter, IL-6 potentiation, luminescence; U3A cells lack STAT1; 100 means same as IL-6 alone; shares compounds with STAT3 act-1; potentiation (% of control), % at 5.7 µM; hit rate 64% among 1,200;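 active = percent activation of the STAT3 luciferase reporter above a set limit taken from the earlier primary screen, cut at about 130% in these data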;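 note: 0% = background signal of medium plus substrate and 100% = median of IL-6 with DMSO wells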
NFkB act STAT3ct = activates NF-kappaB, counter-screen to STAT3 activators; shares compounds with STAT3 act-1; human cells, NF-kappaB reporter activation; activation (% of control), % at 5.7 µM; hit rate 11% among 1,200; AID 1309; in the data active = activation above about 120%;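 note: reporter induced by TNF-alpha stimulation; 100% = median of stimulated DMSO wells and 0% = no signal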
STAT1 act-2 = STAT1 activation in STAT3 activator counter-screen. activation (% of control), % at 5.7 µM. shares compounds with STAT3 act-1. hit rate 13% among 1,200. NIH 3T3 STAT1-luciferase reporter, IFN-gamma, luminescence. AID 1318;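 active = activation above the solvent-only control well mean plus 3 SD, set per screening run, cut at about 120% in these data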;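 note: 100% = IFN-gamma with DMSO median signal so 100% means no change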
Active calls of the source: *; / = no result shown. In the library only some 4.9% were active in any assay of this set; here they are far more common.

SMILES	APP 5'UTR act	STAT1 blocker	NF-kB expr up	STAT3 act-1	STAT3 blocker	STAT1 act-1	STAT3 act-2	NFkB act STAT3ct	STAT1 act-2
CN1CCN(C(=O)c2cc(C(C)(C)C)cc(C(C)(C)C)c2)CC1	-1	8	1	99	6	91	/	/	/
COC(=O)CNC(=O)COC(=O)/C=C/c1ccccc1[N+](=O)[O-]	30	22	0.8	144*	-35	78	140*	103	76
CC(=O)Nc1ccc(S(=O)(=O)Oc2cccc(/C=N/N=C3/NC(=O)C(CC(=O)O)S3)c2)cc1 (stereo not drawn)	0	0	1.1	98	8	97	/	/	/
Cc1cc(-c2nc3c4c5c(sc4[nH]c(=O)n3n2)CCC5)c(C)o1	11	2	1.5	151*	-57	98	134*	97	94
Cc1ccc(N=C2NC(=O)CS2)c(C)c1	-11	6	1.1	98	2	94	/	/	/
CC(C)OC(=O)c1cccnc1SCc1cc(=O)n2ccccc2n1	-12	3	0.9	144*	-48	97	127	105	104
CN(CCC1CCCCO1)C(=O)CCc1nnc(C2CCCCC2)o1 (stereo not drawn)	16	-20	1.6	109	-8	117	/	/	/
Cc1cc(-c2ccc(Cl)cc2)c(C#N)c(N)n1	/	7	1	148*	-57	88	140*	102	107
O=C(O)c1cc2c(s1)-c1ccccc1OC2	20	3	1	108	-2	98	/	/	/
O=C(CSCC(=O)N1CCOCC1)Nc1nc(-c2ccc3c(c2)OCO3)cs1	32	-12	2	107	-4	111	/	/	/
CC(C)=CCN1CCN(Cc2cccn2-c2ncccn2)CC1CCO (stereo not drawn)	-3	1	1.1	102	2	97	/	/	/
COc1ccc(C(=O)Nc2ccccc2C(=O)NC(Cc2c[nH]c3ccccc23)C(=O)O)cc1 (stereo not drawn)	1	8	1.1	138*	-44	92	123	100	94
CC(C)C(=O)Nc1ccc(NC(=O)c2cccc(F)c2)cn1	56	-22	1.6	84	22	120	/	/	/
COc1ccc(Cl)cc1-c1nc(-c2ccc(Br)o2)no1	-5	-3	1.2	174*	-86	103	160*	114	117
O=C(O)CCn1c(=O)sc2ccccc21	1	4	1.4	97	13	96	/	/	/
COC(=O)c1sccc1NC(=O)c1cc2c(s1)CCCC2	-1	-11	1.3	170*	-79	109	146*	110	109
Cn1c(=O)c(/C=C/c2ccc(F)cc2)nc2ccccc21	38	-24	1.9	152*	-51	120	177*	120	129*
CCC(=O)N(Cc1cc(=O)[nH]c2ccccc12)c1cccc(C)c1	12	-3	1	142*	-48	103	124	101	96
COc1ccc(OC)c(Nc2nc(-c3sc(NC(=O)c4ccccc4)nc3C)cs2)c1	-3	8	0.94	95	16	92	/	/	/
Cc1cc(N2C(=O)C(O)=C(C(=O)c3ccc(C)o3)C2c2cccs2)no1 (stereo not drawn)	-7	6	1.1	98	6	94	/	/	/
CC(=O)Nc1cccc(C(=O)NC(C)c2ccc(S(N)(=O)=O)cc2)c1 (stereo not drawn)	6	0	1.1	148*	-51	100	125	107	93
C=CCSc1nnc(-c2cc3c(s2)-c2ccccc2CC3)o1	24	-15	1.7	151*	-55	113	145*	109	116
CCc1cc(C(c2ccc(F)cc2)N2CCOCC2)c(NC(=O)c2ccccc2)s1 (stereo not drawn)	-5	4	1.3	102	2	97	/	/	/
COc1ccc(-n2c(SCC(N)=O)nc3sc4c(c3c2=O)CCC4)cc1	-26	2	1.2	94	10	97	/	/	/
O=C(Oc1ccc(Cl)c2ccccc12)N1CCCCC1	10	-3	1.5	102	0	103	/	/	/
